Assay results from ChEMBL document CHEMBL1914423, “New imidazo[2,1-b]thiazole derivatives: synthesis, in vitro anticancer evaluation, and in silico studies” (Eur J Med Chem, 2011).

Tests used:
Type in all cases: functional
PC-3 = assay: Anticancer activity against human PC3 cells after 48 hrs by SRB assay; conditions: PC-3, 48 h
UACC-257 = assay: Anticancer activity against human UACC257 cells after 48 hrs by SRB assay; conditions: UACC-257, 48 h
In short: (§1)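 NCI-60 five-dose mode: cells in RPMI 1640 with 5% FBS and 2 mM glutamine, plated at 5000–40,000 cells/well, and preincubated 24 h, with time-zero plates TCA-fixed. Drug given at five concentrations (10-fold or ½-log serial dilutions). Cold TCA fixation 60 min at 4 °C, SRB stain, Tris solubilization, A515. IC50 taken where [(Ti−Tz)/(C−Tz)]×100 = 50.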

SN12C = assay: Anticancer activity against human SN12C cells after 48 hrs by SRB assay
A549 = assay: Anticancer activity against human A549 cells after 48 hrs by SRB assay; conditions: A549, 48 h
In short: (§2)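 NCI five-dose screen. Cells in RPMI 1640 with 5% FBS and 2 mM L-glutamine, seeded at 5000–40,000 cells/well according to doubling time, then pre-incubated 24 h at 37 °C in 5% CO2. Drugs dissolved in DMSO, five concentrations by 10-fold or 1/2-log dilution. Cells fixed with TCA, SRB-stained, A515 read. IC50 solved from [(Ti−Tz)/(C−Tz)]×100 = 50.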

HCC 2998 = assay: Anticancer activity against human HCC2998 cells after 48 hrs by SRB assay; conditions: HCC 2998, 48 h; in short: as §2
EKVX = assay: Anticancer activity against human EKVX cells after 48 hrs by SRB assay; in short: as §2
A498 = assay: Anticancer activity against human A498 cells after 48 hrs by SRB assay; conditions: A498, 48 h; in short: as §2
UO-31 = assay: Anticancer activity against human UO31 cells after 48 hrs by SRB assay; conditions: UO-31, 48 h; in short: as §1
MOLT-4 = assay: Anticancer activity against human MOLT4 cells after 48 hrs by SRB assay; conditions: MOLT-4, 48 h
HL-60(TB) = assay: Anticancer activity against human HL-60(TB) cells after 48 hrs by SRB assay; conditions: HL-60, 48 h
In short: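 NCI-60 five-dose screen. Cells grown in RPMI 1640 with 5% FBS and 2 mM L-glutamine, seeded at 5000–40,000 cells/well, and held 24 h at 37 °C and 5% CO₂ before drug. DMSO stocks were diluted into five concentrations (10-fold or ½-log steps). Settled suspension cells were fixed with cold TCA, SRB-stained, and read at 515 nm. […] was taken where [(Ti−Tz)/(C−Tz)]×100 = 50.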

TK-10 = assay: Anticancer activity against human TK10 cells after 48 hrs by SRB assay; conditions: TK-10, 48 h; in short: as §1
NCI-H322M = assay: Anticancer activity against human NCI-H322M cells after 48 hrs by SRB assay
OVCAR-3 = assay: Anticancer activity against human OVCAR3 cells after 48 hrs by SRB assay; conditions: OVCAR-3, 48 h
NCI-H226 = assay: Anticancer activity against human NCI-H226 cells after 48 hrs by SRB assay; conditions: NCI-H226, 48 h
NCI-H23 = assay: Anticancer activity against human NCI-H23 cells after 48 hrs by SRB assay; conditions: NCI-H23, 48 h
IGROV-1 = assay: Anticancer activity against human IGROV1 cells after 48 hrs by SRB assay; conditions: IGROV-1, 48 h; in short: as §2
KM12 = assay: Anticancer activity against human KM12 cells after 48 hrs by SRB assay; conditions: KM12, 48 h; in short: as §2
DU-145 = assay: Anticancer activity against human DU145 cells after 48 hrs by SRB assay; conditions: DU-145, 48 h; in short: as §2
SF-295 = assay: Anticancer activity against human SF295 cells after 48 hrs by SRB assay; conditions: SF-295, 48 h
HCT-116 = assay: Anticancer activity against human HCT116 cells after 48 hrs by SRB assay; conditions: HCT-116, 48 h; in short: as §2
SR = assay: Anticancer activity against human SR cells after 48 hrs by SRB assay; in short: as §1
SNB-19 = assay: Anticancer activity against human SNB19 cells after 48 hrs by SRB assay; conditions: SNB-19, 48 h
[1] = Anticancer activity against human Hs 578T cells after 48 hrs by SRB assay; in short: as §2
SNB-75 = assay: Anticancer activity against human SNB75 cells after 48 hrs by SRB assay; conditions: SNB-75, 48 h
T47D = assay: Anticancer activity against human T47D cells after 48 hrs by SRB assay; in short: as §1
CCRF-CEM = assay: Anticancer activity against human CCRF-CEM cells after 48 hrs by SRB assay; in short: as §2
OVCAR-8 = assay: Anticancer activity against human OVCAR8 cells after 48 hrs by SRB assay; conditions: OVCAR-8, 48 h
[2] = read-out: LC50 (the source's name)

Structure (SMILES): O=C(NCCNc1nccc(-c2c(-c3cccc(O)c3)nc3sccn23)n1)Nc1cccc(C(F)(F)F)c1
- GI50 (PC-3): 2.94 µM
- TGI (PC-3): 12.6 µM
- CC50 (PC-3; [2]): > 100 µM
- GI50 (UACC-257): 2.51 µM
- TGI (UACC-257): 6.94 µM
- CC50 (UACC-257; [2]): 59.8 µM
- GI50 (SN12C): 3.42 µM
- TGI (SN12C): 20 µM
- CC50 (SN12C; [2]): > 100 µM
- GI50 (A549): 2.98 µM
- LC50 (concentration giving 50% net tumour cell kill) (A549): > 100 µM
- TGI (A549): 8.44 µM
- GI50 (HCC 2998): 2.68 µM
- TGI (HCC 2998): 5.77 µM
- CC50 (HCC 2998; [2]): 74.9 µM
- GI50 (EKVX): 4.16 µM
- LC50 (EKVX): > 100 µM
- TGI (EKVX): 36.6 µM
- GI50 (A498): 7.33 µM
- TGI (A498): 32.6 µM
- CC50 (A498; [2]): > 100 µM
- GI50 (UO-31): 3.25 µM
- TGI (UO-31): 16.8 µM
- CC50 (UO-31; [2]): 98.1 µM
- GI50 (MOLT-4): 3.6 µM
- TGI (MOLT-4): 14.6 µM
- CC50 (MOLT-4; [2]): > 100 µM
- GI50 (HL-60(TB)): 2.85 µM
- LC50 (HL-60(TB)): > 100 µM
- TGI (HL-60(TB)): 6.03 µM
- GI50 (TK-10): 3.66 µM
- TGI (TK-10): 11.1 µM
- CC50 (TK-10; [2]): 94.5 µM
- GI50 (NCI-H322M): 6.13 µM
- TGI (NCI-H322M): 26 µM
- CC50 (NCI-H322M; [2]): > 100 µM
- GI50 (OVCAR-3): 5.52 µM
- TGI (OVCAR-3): 22.7 µM
- CC50 (OVCAR-3; [2]): 87.3 µM
- GI50 (NCI-H226): 9.99 µM
- LC50 (concentration killing 50% of tumour cells) (NCI-H226): 81 µM
- TGI (NCI-H226): 28.5 µM
- GI50 (NCI-H23): 4.62 µM
- LC50 (50% lethal concentration) (NCI-H23): > 100 µM
- TGI (NCI-H23): 32.5 µM
- GI50 (IGROV-1): 3.48 µM
- TGI (IGROV-1): 13.1 µM
- CC50 (IGROV-1; [2]): 93.4 µM
- GI50 (KM12): 2.78 µM
- TGI (KM12): 6.98 µM
- CC50 (KM12; [2]): 29.9 µM
- GI50 (DU-145): 5.37 µM
- TGI (DU-145): 30 µM
- CC50 (DU-145; [2]): > 100 µM
- GI50 (SF-295): 4.16 µM
- TGI (SF-295): 29.7 µM
- CC50 (SF-295; [2]): > 100 µM
- GI50 (HCT-116): 3.58 µM
- TGI (HCT-116): 11.5 µM
- CC50 (HCT-116; [2]): 74.3 µM
- GI50 (SR): 6.08 µM
- TGI (SR): 40 µM
- CC50 (SR; [2]): > 100 µM
- GI50 (SNB-19): 5.08 µM
- TGI (SNB-19): 36.2 µM
- CC50 (SNB-19; [2]): > 100 µM
- GI50 [1]: 3.56 µM
- TGI [1]: 17.8 µM
- CC50 [1, 2]: > 100 µM
- GI50 (SNB-75): 2.5 µM
- TGI (SNB-75): 12.7 µM
- CC50 (SNB-75; [2]): 62.5 µM
- GI50 (T47D): 6.52 µM
- TGI (T47D): 25.6 µM
- CC50 (T47D; [2]): 97.1 µM
- GI50 (CCRF-CEM): 3.25 µM
- TGI (CCRF-CEM): 13.7 µM
- CC50 (CCRF-CEM; [2]): > 100 µM
- GI50 (OVCAR-8): 3.56 µM
- TGI (OVCAR-8): 11 µM
- CC50 (OVCAR-8; [2]): 37.6 µM
